In ChEMBL document CHEMBL1681772 (Bioorg Med Chem, 2011):
pIC50: −log10 of the molar value.

Target: T1, Prostaglandin G/H synthase 1 (Ovis aries, UniProt P05979)
T1 sequence (P05979 whole entry): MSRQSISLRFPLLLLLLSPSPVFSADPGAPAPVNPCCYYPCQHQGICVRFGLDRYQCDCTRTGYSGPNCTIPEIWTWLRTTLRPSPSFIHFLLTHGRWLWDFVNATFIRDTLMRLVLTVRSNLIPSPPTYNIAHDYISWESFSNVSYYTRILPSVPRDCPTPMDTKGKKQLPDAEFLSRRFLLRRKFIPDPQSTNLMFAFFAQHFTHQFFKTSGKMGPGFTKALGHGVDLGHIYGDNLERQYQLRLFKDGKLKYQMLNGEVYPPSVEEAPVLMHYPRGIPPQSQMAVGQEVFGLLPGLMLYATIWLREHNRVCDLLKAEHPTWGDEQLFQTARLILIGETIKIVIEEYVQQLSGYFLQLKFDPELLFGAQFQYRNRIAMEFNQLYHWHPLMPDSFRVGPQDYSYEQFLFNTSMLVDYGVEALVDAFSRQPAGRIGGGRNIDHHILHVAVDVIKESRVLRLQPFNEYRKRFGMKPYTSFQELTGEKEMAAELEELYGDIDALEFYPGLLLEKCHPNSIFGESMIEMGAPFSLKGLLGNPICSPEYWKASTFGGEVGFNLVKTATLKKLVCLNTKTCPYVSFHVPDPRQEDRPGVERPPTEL
Test: Inhibition of ovine COX1 assessed as PGF2alpha level by EIA
Summary of the method: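 Ovine COX-1 with heme in 0.1 M Tris-HCl pH 8.0 (5 mM EDTA, 2 mM phenol); compound at […] (final), 2 min preincubation at 37 °C. Started with arachidonic acid (100 µM), stopped after 2 min with 1 M HCl. PGH2 reduced to PGF2α by stannous chloride and quantified by EIA (18 h, room temperature; Ellman's reagent, 410 nm). IC50 from percent inhibition, mean of two determinations.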

Question: `COC1(c2cccc(CS(=O)(=O)Nc3ccccc3OCc3ccccc3)c2)CCOCC1` was tested. Which pIC50 did it give?
Answer: 4.83

Question: With `COC1(c2cccc(CS(=O)(=O)Nc3ccc(Cl)cc3OCc3ccccc3)c2)CCOCC1` as the compound, how does the pIC50 read?
Answer: 4.61

Question: `COC1(c2cccc(CS(=O)(=O)Nc3cc(Cl)ccc3OCc3ccccc3)c2)CCOCC1` was tested. Which pIC50 did it give?
Answer: 4.81

Question: `COC1(c2cccc(CS(=O)(=O)Nc3cc(C)ccc3OCc3ccccc3)c2)CCOCC1` was tested. Which pIC50 did it give?
Answer: 4.78

Question: With `COC1(c2cccc(CS(=O)(=O)Nc3ccc([N+](=O)[O-])cc3OCc3ccccc3)c2)CCOCC1` as the compound, how does the pIC50 read?
Answer: 5.10

Question: How did the pIC50 turn out when `CCOC(=O)c1ccc(OCc2ccccc2)c(NS(=O)(=O)Cc2cccc(C3(OC)CCOCC3)c2)c1` was run?
Answer: 4.94

Question: With `COC1(c2cccc(CN(c3ccccc3OCc3ccccc3)S(C)(=O)=O)c2)CCOCC1` as the compound, how does the pIC50 read?
Answer: < 4.00

Question: How did the pIC50 turn out when `COC1(c2cccc(CN(c3ccc(Cl)cc3OCc3ccccc3)S(C)(=O)=O)c2)CCOCC1` was run?
Answer: < 4.00

Question: How did the pIC50 turn out when `COC1(c2cccc(CN(c3cc(Cl)ccc3OCc3ccccc3)S(C)(=O)=O)c2)CCOCC1` was run?
Answer: < 4.00

Question: How did the pIC50 turn out when `COC1(c2cccc(CN(c3cc(C)ccc3OCc3ccccc3)S(C)(=O)=O)c2)CCOCC1` was run?
Answer: < 4.00

Question: `COC1(c2cccc(CN(c3ccc([N+](=O)[O-])cc3OCc3ccccc3)S(C)(=O)=O)c2)CCOCC1` was tested. Which pIC50 did it give?
Answer: 4.87

Question: With `COC1(c2cccc(CNc3ccccc3OCc3ccccc3)c2)CCOCC1` as the compound, how does the pIC50 read?
Answer: < 4.00

Question: How did the pIC50 turn out when `COC1(c2cccc(CNc3ccc(Cl)cc3OCc3ccccc3)c2)CCOCC1` was run?
Answer: 4.46

Question: With `COC1(c2cccc(CNc3cc(Cl)ccc3OCc3ccccc3)c2)CCOCC1` as the compound, how does the pIC50 read?
Answer: < 4.00

Question: `COC1(c2cccc(CNc3cc(C)ccc3OCc3ccccc3)c2)CCOCC1` was tested. Which pIC50 did it give?
Answer: < 4.00

Question: With `COC1(c2cccc(CNc3ccc([N+](=O)[O-])cc3OCc3ccccc3)c2)CCOCC1` as the compound, how does the pIC50 read?
Answer: 4.05

Question: How did the pIC50 turn out when `COC1(c2cccc(COc3ccccc3OCc3ccccc3)c2)CCOCC1` was run?
Answer: < 4.00

Question: With `COC1(c2cccc(COc3ccc(Cl)cc3OCc3ccccc3)c2)CCOCC1` as the compound, how does the pIC50 read?
Answer: < 4.00

Question: `COC1(c2cccc(COc3ccc(Br)cc3OCc3ccccc3)c2)CCOCC1` was tested. Which pIC50 did it give?
Answer: < 4.00

Question: With `CCOC(=O)c1ccc(OCc2cccc(C3(OC)CCOCC3)c2)c(OCc2ccccc2)c1` as the compound, how does the pIC50 read?
Answer: 4.35

Question: How did the pIC50 turn out when `CS(=O)(=O)Nc1ccc([N+](=O)[O-])cc1Oc1ccccc1` [NIMESULIDE] was run?
Answer: 5.21
